# Screening data from PubChem BioAssay.
# Rows were chosen to be rich in hits. Some 4.1% of all compounds tested hit in one or more screens of this group.
# Efflux pump mplx: blocks antifungal efflux pumps in multiplex yeast assay | S. cerevisiae Candida pump triplex, Nile Red efflux | inhibition, % at 10 µM | 330,000 tested, 0.44% active | AID 485275;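 active means plate passing quality check with inhibition over a set limit, or well fluorescence over plate mean plus 4 SD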;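 further: Nile Red retained in pooled yeast measured as flow cytometry median fluorescence; 0% = buffer negative control and 100% = Enniatin B positive control; higher means more Nile Red kept so more efflux inhibition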
# SMARCA2 activ: increases SMARCA2 function in MMTV reporter cells; MG213 cells, MMTV-luciferase reporter, dexamethasone, overnight; activation, % at 9.1 µM; 370,000 tested, 1% active; AID 652017; in the data active means activation above about 7.8%;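 further: 0% = vehicle wells and 100% = reference activator wells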
# AHR activator: activators of human aryl hydrocarbon receptor; P35869; activation, % at 5 µM; 320,000 tested, 2.5% active; AID 2796; AHR-responsive luciferase reporter cells, luminescence; in the data active means activation above about 47%;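 further: 0% = vehicle wells and 100% = reference agonist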
# Target sequence (P35869 whole entry, looked up): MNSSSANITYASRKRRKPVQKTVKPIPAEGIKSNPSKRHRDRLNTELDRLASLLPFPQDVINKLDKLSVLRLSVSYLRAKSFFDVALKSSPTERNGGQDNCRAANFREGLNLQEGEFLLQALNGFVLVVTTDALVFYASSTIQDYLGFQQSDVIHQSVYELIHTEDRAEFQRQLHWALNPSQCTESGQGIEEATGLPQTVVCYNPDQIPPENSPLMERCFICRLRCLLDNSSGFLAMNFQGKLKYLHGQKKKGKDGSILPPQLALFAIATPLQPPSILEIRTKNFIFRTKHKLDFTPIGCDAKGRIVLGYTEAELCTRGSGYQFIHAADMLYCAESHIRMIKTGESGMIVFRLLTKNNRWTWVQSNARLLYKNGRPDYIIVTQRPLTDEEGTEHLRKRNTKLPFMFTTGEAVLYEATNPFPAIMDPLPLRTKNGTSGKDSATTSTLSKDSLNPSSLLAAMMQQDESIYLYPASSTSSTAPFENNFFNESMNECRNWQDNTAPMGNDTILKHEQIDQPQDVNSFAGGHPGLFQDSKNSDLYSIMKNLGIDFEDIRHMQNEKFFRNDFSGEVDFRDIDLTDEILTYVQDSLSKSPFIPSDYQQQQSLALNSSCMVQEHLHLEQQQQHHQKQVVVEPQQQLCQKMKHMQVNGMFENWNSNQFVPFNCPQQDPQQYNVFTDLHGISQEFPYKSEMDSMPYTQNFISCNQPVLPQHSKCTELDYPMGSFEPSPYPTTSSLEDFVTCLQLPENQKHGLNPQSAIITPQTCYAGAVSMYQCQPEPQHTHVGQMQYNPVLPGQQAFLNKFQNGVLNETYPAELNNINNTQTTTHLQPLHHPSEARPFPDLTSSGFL
# TAG inh: inhibitors of triacylglycerol accumulation. inhibition, % at 12.5 µM. H9c2 cells, Nile Red lipid (TAG) fluorescence; cells loaded with 200 µM oleic acid. 230,000 tested, 0.66% active;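 active means pattern-corrected inhibition of lipid staining of at least 50% with the nuclear-stain viability signal not falling by more than 50%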;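 further: 0% = DMSO wells and 100% = triacsin C control wells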
# TbMetRS inhib: blocks T. brucei methionyl-tRNA synthetase activity; purified T. brucei MetRS, ATP depletion, Kinase-Glo luminescence; inhibition, % at 11.9 µM; 360,000 tested, 0.4% active; AID 624268;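 active means inhibition above a per-plate cutoff of the control wells' mean inhibition plus 3 SD, cut at about 5.5% in these data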;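 further: 0% = DMSO wells median and 100% = median of wells with control inhibitor compound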
#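 Dosing: 11.9 µM compound single dose, 0.9% DMSO; Assay system: purified T. brucei MetRS enzyme; Measured by: Kinase-Glo luciferase luminescence reporting remaining unconsumed ATP; Schedule: 15 min plus 2 h at 25 °C.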
# AHR act confirm: confirmation of human aryl hydrocarbon receptor activators; shares compounds with AHR activator; human cells, AHR-responsive luciferase reporter, luminescence; activation, % at 9 µM; 2,300 tested, 87% active; AID 2845; in the data active means activation above about 49%;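 further: HepG2 hepatoma cells carrying a DRE-driven firefly luciferase reporter; 0% = vehicle wells and 100% = reference agonist wells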
# PXR act counter: activates human PXR in AHR activator counter-screen; activation, % at 11.6 µM; shares compounds with AHR activator; 2,300 tested, 88% active; cell-based PXR reporter, luciferase luminescence; in the data active means activation above about 11%;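 further: human hepatoma DPX-2 cells expressing full-length human PXR; 0% = DMSO and 100% = reference agonist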
# * = called active by the depositor; · = no result given.
SMILES,Efflux pump mplx,SMARCA2 activ,AHR activator,TAG inh,TbMetRS inhib,AHR act confirm,PXR act counter
Cn1c(C(=O)Nc2ccc3c(c2)OCO3)cc2sccc21,-0.1,3.5,89.3*,·,-0.7,138.6*,108.8*
O=C(NC(=S)NCc1ccccc1)c1ccc2c(c1)OCO2,-7.4,0.2,83.6*,·,1.7,60.6*,18.8*
CCCc1cc(=O)n2[nH]c(-c3cccc(Br)c3)cc2n1,0.1,1.1,159.5*,·,-0.6,166.2*,34.8*
O=C(NNC(=O)c1cc2cc3ccccc3nc2s1)c1ccc(F)cc1,-0.1,0.5,91.4*,9.3,-1.1,45.7,12.0*
COCc1cccc(-c2cc(C(=O)OC)c3n(c2=O)CCC3)c1,·,-1.2,·,·,·,·,·
CCC(C)Nc1nc(N)c([N+](=O)[O-])c(Nc2cc(OC)ccc2OC)n1 (stereo unspecified),0.1,0.5,80.1*,-2.9,0.1,126.7*,76.0*
O=C(NCc1nc2ccccc2[nH]1)c1ccc(S(=O)(=O)N2CCCC2)cc1,-0.1,-2.2,2.5,-7.6,2.4,·,·
O=C(CSc1nc2ccccc2nc1N1CCCCC1)N1CCN(S(=O)(=O)c2ccccc2)CC1,·,-6.9,·,·,·,·,·
COc1ccccc1C(=O)Nc1ccc2c(c1)OCO2,0.0,2.5,145.7*,·,-1.1,147.2*,53.3*
O=C(CCN1CCc2ccccc2C1)Nc1ccc2c(c1)OCO2,0.3,-0.7,83.9*,-13.0,-0.7,25.9,50.7*
COc1ccc(C)cc1N=Nc1ccc(O)c2ncccc12,·,-2.7,·,·,-0.7,·,·
O=C(NCc1ccccc1)OCCN1C(=O)CCC12CCC(c1ccccc1)CC2 (stereo unspecified),·,-3.4,·,·,·,·,·
Cn1cc(/C=C2\SC(=S)N(NC(=O)c3ccccc3)C2=O)c2ccccc21,0.1,-3.9,21.1,·,-0.5,·,·
Fc1ccc2nc(-c3ccc(CN4CCC5(CC4)CNc4ccccc45)cc3)c(-c3ccccc3)nc2c1,·,-1.8,·,·,·,·,·
CC(/C=C/c1cccc([N+](=O)[O-])c1)=N/NC(=O)c1cccnc1,-0.8,-0.4,85.2*,-3.1,-0.3,77.1*,·
CNC(=O)c1cccnc1Nc1cccc(C(F)(F)F)c1,0.1,2.6,119.7*,11.1,-0.2,104.6*,14.9*
CCCn1c(NC(=S)Nc2ccccc2)nc2ccccc21,-0.2,-1.1,82.7*,14.0,-0.7,75.2*,10.5*
CCn1ncc(Br)c1C(=O)Nc1ccc(Cl)cn1,-0.1,-3.8,104.6*,·,-1.1,115.0*,44.7*
COc1cccc(Cn2nnc(C(=O)Nc3cc(C)ccc3OC)c2N)c1,0.1,·,127.8*,-8.9,-0.6,33.7,25.9*
CCOC(=O)C(=O)N1CCC(C(=O)NC2CCCc3ccccc32)CC1 (stereo unspecified),·,-6.5,·,·,·,·,·
C[C@H](Cc1ccccc1)Nc1ncnc2c1ncn2[C@@H]1O[C@H](CO)[C@@H](O)[C@H]1O,-0.1,3.0,1.6,-10.7,-0.6,·,·
C=CCNC(=O)CCC(=O)NNc1nc2ccccc2c2nc(-c3ccccc3)nn12,-0.3,-1.3,100.0*,·,-0.7,60.6*,12.6*
O=C(Nc1ccc2c(c1)CCC2)Nc1ccc2c(c1)OCO2,-0.1,5.4,84.8*,·,-0.2,52.4*,42.7*
O=C(CNC(=O)c1ccccc1)NCC1COc2ccccc2O1 (stereo unspecified),0.4,-0.5,14.4,·,0.3,·,·
Fc1ccccc1-c1nc(-c2ccccc2)no1,0.1,4.6,92.7*,-7.9,-0.8,125.9*,12.8*
SMILES,Efflux pump mplx,SMARCA2 activ,AHR activator,TAG inh,TbMetRS inhib,AHR act confirm,PXR act counter
NNC(=O)c1ccc2nc(-c3ccc(Br)cc3)cn2c1,-0.1,7.2,99.8*,8.8,-0.5,49.9*,21.3*
CCc1ccccc1NC(=O)Nc1ccc2c(c1)OCO2,-0.1,1.9,87.0*,·,-0.6,92.3*,85.8*
Cc1c(CN2CCC(n3nccc3NC(=O)C3CC3)CC2)[nH]c2ccccc12,-0.4,2.3,85.0*,4.4,-0.3,81.5*,43.2*
Cn1c(SCc2cccc(Br)c2)nnc1-c1ccccn1,0.0,-2.3,-3.6,1.3,0.0,·,·
C/C=C/C=C/C(=O)N1C[C@H](C)N(C)C[C@H]1C,·,7.3,·,·,·,·,·
Cn1ccsc1=NC(=O)c1ccc(Cl)cc1,-0.1,5.1,87.8*,1.9,-1.1,125.9*,25.2*
COc1cc(NC(=S)Nc2ncccc2C)cc(OC)c1OC,0.0,-3.3,105.8*,·,-0.9,92.5*,67.2*
O=C(NCc1c(F)cccc1F)C1C2C=CC3(CN(Cc4ccccc4)C(=O)C13)O2 (stereo unspecified),·,-4.8,·,·,·,·,·
CC(C)CN(CC(C)C)C(=O)c1cn(C(C)c2ccccc2)nn1 (stereo unspecified),·,-8.1,·,·,·,·,·
COc1ccc(C2=Nn3c(nnc3C3CCCCC3)SC2)cc1,·,-0.5,·,·,·,·,·
Cc1ccc(C(=O)Nc2ccc3c(c2)OCO3)cc1S(=O)(=O)N1CCCC1,0.2,0.1,82.0*,-19.1,-0.3,70.1*,218.1*
C[C@@H]1CNCCN1c1ccc(N2CCN(Cc3ccccc3)[C@@H](C)C2)c(C#N)c1,·,0.6,·,·,·,·,·
COc1cc(OC)c2ccc(=O)oc2c1C(CCN1CCCC1)c1ccc(N(C)C)cc1 (stereo unspecified),-0.1,1.8,4.0,-15.8,-0.3,·,·
O=C1c2ccccc2C(=O)N1CCCCN(C(=O)c1cc([N+](=O)[O-])cc([N+](=O)[O-])c1)c1ccc(Cl)cc1,0.0,-0.9,-2.7,·,-0.6,·,·
O=C1CC(c2ccccc2)Sc2ccccc2N1 (stereo unspecified),0.2,-1.2,17.7,·,-0.8,·,·
CCOc1ccc(Nc2nc3ccccc3n3nnnc23)cc1,0.1,-1.7,132.3*,6.4,0.2,84.8*,15.5*
Cc1ccc(/C=N\NC(=O)C2COc3cc4ccccc4cc3O2)o1 (stereo unspecified),0.1,0.3,14.2,4.3,-0.8,·,·
Cc1ccc(Cn2c(SC3CCOC3=O)nc3ccccc3c2=O)cc1 (stereo unspecified),0.0,-0.2,0.3,·,-0.3,·,·
Cc1cc(NCCCn2ccnc2)n2nc(-c3ccc(Cl)cc3)cc2n1,-0.1,1.9,134.5*,-3.6,0.9,110.1*,17.9*
O=C(Nc1ccon1)Nc1cc(Cl)ccc1Cl,-0.2,3.8,121.8*,7.0,-0.3,101.1*,11.3*
COc1ccc(NS(=O)(=O)c2ccc3oc(Nc4ccc5c(c4)OCCO5)nc3c2)cc1,0.9,0.1,87.1*,10.7,0.0,60.2*,19.0*
Fc1cccc2sc(Nc3nc4c(F)cccc4s3)nc12,-0.3,-1.1,33.9,·,-0.1,·,·
Cc1ccccc1-c1cc2nc(-c3ccc([N+](=O)[O-])cc3)cc(=O)n2[nH]1,-0.1,0.8,1.3,-2.4,0.2,·,·
O=C(NC1CC1)C1=C[C@H](c2ccc(C(F)(F)F)cc2)C[C@H](OCCCCO)O1,0.0,1.4,99.8*,-10.5,-0.5,45.5,13.5*
COc1ccc(-c2cnc3ccccc3n2)cc1NC(=O)CNC(=O)c1ccccc1,-0.5,2.6,117.2*,25.4,-0.1,35.2,42.3*
CCOc1ccc(-c2c(C(=O)N/N=C(\C)c3cccnc3)nnn2-c2nonc2N)cc1,-0.1,-3.4,91.3*,·,-1.1,93.7*,33.4*
